Data: ChEMBL document CHEMBL4152256, “Structure-activity relationship of new antimalarial 1-aryl-3-susbtituted propanol derivatives: Synthesis, preliminary toxicity profiling, parasite life cycle stage studies, target exploration, and targeted delivery” (Eur J Med Chem, 2018)
Activity calls are given as the source filed them. The calls are words filed in the database; no cut-off is given here.

Assays:
Plasmodium falciparum [1] = experiment: Antiplasmodial activity against multidrug-resistant Plasmodium falciparum C235 after 72 hrs by MSF assay; type: functional, organism-based; conditions: C235, 72 h
Summary of the method: (§1)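 D6 and C235 strains from the Walter Reed Army Institute of Research were tested by the Malaria SYBR Green-I fluorescence assay.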

Plasmodium berghei [2] = experiment: Antiplasmodial activity against GFP-fused Plasmodium berghei sporozoites infected in human HepG2A16 cells treated simultaneously with infection by fluorescence microscopic analysis; type: functional, organism-based
Summary of the method: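 HepG2-A16 cells (3 × 10^4/well, collagen-coated) infected with PbGFP sporozoites (5 × 10^3 to 1 × 10^4/well) and treated at the same time. Top concentration 10 µg/mL in DMEM, seven serial dilutions. Medium and compound renewed at 3 h and every 24 h. After 40 h at 37 °C: methanol fixation, anti-Plasmodium Hsp70 immunolabeling, Alexa 594 secondary, DAPI; high-content imaging.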

[3] = Solubility of the compound in DSPC:cholesterol:DSPE-PEG2000-Mal:DOPE-Rho lipid mixture at 250 uM; type: physicochemical
Summary of the method: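 Compound added at 250 µM drug to the initial liposome lipid mixture (10 mM total lipid); precipitation and UV-visible absorbance above 300 nm assessed after encapsulation, removal of unencapsulated material and extraction with 1% w/v SDS in RPMI-A.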

[4] = Genotoxicity in Salmonella typhimurium TA1535 harboring pSK1002 assessed as survival at 0.001 mg/ml in presence of Sprague-Dawley rat liver S9 fraction after by SOS/umu assay relative to control; type: toxicity, organism-based; conditions: salmonella enterica subsp. enterica serovar typhimurium, read-out: Survival
[5] = Genotoxicity in Salmonella typhimurium TA1535 harboring pSK1002 assessed as survival at 0.25 mg/ml in absence of Sprague-Dawley rat liver S9 fraction after by SOS/umu assay relative to control; type: toxicity, organism-based; conditions: salmonella enterica subsp. enterica serovar typhimurium, read-out: Survival
[6] = Genotoxicity in Salmonella typhimurium TA1535 harboring pSK1002 assessed as survival at 0.031 mg/ml in presence of Sprague-Dawley rat liver S9 fraction after by SOS/umu assay relative to control; type: toxicity, organism-based; conditions: salmonella enterica subsp. enterica serovar typhimurium, read-out: Survival
[7] = Genotoxicity in Salmonella typhimurium TA1535 harboring pSK1002 assessed as survival at 0.002 mg/ml in absence of Sprague-Dawley rat liver S9 fraction after by SOS/umu assay relative to control; type: toxicity, organism-based; conditions: salmonella enterica subsp. enterica serovar typhimurium, read-out: Survival
[8] = Genotoxicity in Salmonella typhimurium TA1535 harboring pSK1002 assessed as survival at 0.004 mg/ml in presence of Sprague-Dawley rat liver S9 fraction after by SOS/umu assay relative to control; type: toxicity, organism-based; conditions: salmonella enterica subsp. enterica serovar typhimurium, read-out: Survival
Plasmodium falciparum [9] = experiment: Antiplasmodial activity against Plasmodium falciparum D6 after 72 hrs by MSF assay; type: functional, organism-based; conditions: D6, 72 h; summary of the method: as §1
Plasmodium berghei [10] = experiment: Antiplasmodial activity against Plasmodium berghei ANKA infected in mouse assessed as mouse survival time at 50 mg/kg/day, po for 4 consecutive days starting from 2 hrs post infection by MSF assay; type: functional
Summary of the method: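 Swiss male mice (20 ± 2 g) infected i.p. with 10^7 P. berghei ANKA parasitized cells in 0.1 mL 0.9% saline (day 0). Oral dosing began 2 h post-infection and continued daily on days 0–3, five mice per batch. Test drugs were given at 50 mg/kg/day in water:DMSO and chloroquine diphosphate at 3 mg/kg/day; a vehicle control was included. Survival was checked daily, and parasitemia was read on day 4 by modified MSF assay.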

[11] = Genotoxicity in Salmonella typhimurium TA1535 harboring pSK1002 assessed as umu gene induction at 0.25 mg/ml in absence of Sprague-Dawley rat liver S9 fraction after by SOS/umu assay relative to control; type: toxicity, organism-based; conditions: salmonella enterica subsp. enterica serovar typhimurium, read-out: FC
[12] = Genotoxicity in Salmonella typhimurium TA1535 harboring pSK1002 assessed as umu gene induction at 0.001 mg/ml in absence of Sprague-Dawley rat liver S9 fraction after by SOS/umu assay relative to control; type: toxicity, organism-based; conditions: salmonella enterica subsp. enterica serovar typhimurium, read-out: FC
[13] = Genotoxicity in Salmonella typhimurium TA1535 harboring pSK1002 assessed as umu gene induction at 0.031 mg/ml in absence of Sprague-Dawley rat liver S9 fraction after by SOS/umu assay relative to control; type: toxicity, organism-based; conditions: salmonella enterica subsp. enterica serovar typhimurium, read-out: FC
[14] = Genotoxicity in Salmonella typhimurium TA1535 harboring pSK1002 assessed as survival at 0.25 mg/ml in presence of Sprague-Dawley rat liver S9 fraction after by SOS/umu assay relative to control; type: toxicity, organism-based; conditions: salmonella enterica subsp. enterica serovar typhimurium, read-out: Survival
[15] = Genotoxicity in Salmonella typhimurium TA1535 harboring pSK1002 assessed as umu gene induction at 0.25 mg/ml in presence of Sprague-Dawley rat liver S9 fraction after by SOS/umu assay relative to control; type: toxicity, organism-based; conditions: salmonella enterica subsp. enterica serovar typhimurium, read-out: FC
Plasmodium berghei [16] = experiment: Antiplasmodial activity against Plasmodium berghei ANKA infected in mouse assessed as inhibition of parasitemia at 50 mg/kg/day, po for 4 consecutive days starting from 2 hrs post infection by MSF assay relative to control; type: functional
Summary of the method: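 Swiss male mice (20 ± 2 g) infected ip with 10^7 P. berghei ANKA parasitized cells (day 0). Five per group dosed orally 2 h after infection and daily on days 0–3. Test compounds at 50 mg/kg/day in water:DMSO; chloroquine diphosphate at 3 mg/kg/day; vehicle controls. Parasitemia measured on day 4 by MSF assay; survival checked daily.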

[17] = Genotoxicity in Salmonella typhimurium TA1535 harboring pSK1002 assessed as umu gene induction at 0.125 mg/ml in presence of Sprague-Dawley rat liver S9 fraction after by SOS/umu assay relative to control; type: toxicity, organism-based; conditions: salmonella enterica subsp. enterica serovar typhimurium, read-out: FC
[18] = Genotoxicity in Salmonella typhimurium TA1535 harboring pSK1002 assessed as survival at 0.5 mg/ml in absence of Sprague-Dawley rat liver S9 fraction after by SOS/umu assay relative to control; type: toxicity, organism-based; conditions: salmonella enterica subsp. enterica serovar typhimurium, read-out: Survival
[19] = Genotoxicity in Salmonella typhimurium TA1535 harboring pSK1002 assessed as survival at 0.5 mg/ml in presence of Sprague-Dawley rat liver S9 fraction after by SOS/umu assay relative to control; type: toxicity, organism-based; conditions: salmonella enterica subsp. enterica serovar typhimurium, read-out: Survival
[20] = Genotoxicity in Salmonella typhimurium TA1535 harboring pSK1002 assessed as umu gene induction at 0.5 mg/ml in absence of Sprague-Dawley rat liver S9 fraction after by SOS/umu assay relative to control; type: toxicity, organism-based; conditions: salmonella enterica subsp. enterica serovar typhimurium, read-out: FC
[21] = Genotoxicity in Salmonella typhimurium TA1535 harboring pSK1002 assessed as umu gene induction at 0.5 mg/ml in presence of Sprague-Dawley rat liver S9 fraction after by SOS/umu assay relative to control; type: toxicity, organism-based; conditions: salmonella enterica subsp. enterica serovar typhimurium, read-out: FC
[22] = Plasmodium berghei, HepG2A16, read-out: IC50

| SMILES | IC50 (Plasmodium falciparum [1]) [nM] | IC50 (Plasmodium berghei [2]) | solubility [3] | viability at 0.001 mg/ml [4] [%] | viability at 0.25 mg/ml [5] [%] | viability at 0.031 mg/ml [6] [%] | viability at 0.002 mg/ml [7] [%] | viability at 0.004 mg/ml [8] [%] | IC50 (Plasmodium falciparum [9]) [nM] | MSD (Plasmodium berghei [10]) [days] | fold induction at 0.25 mg/ml [11] | fold induction at 0.001 mg/ml [12] | fold induction at 0.031 mg/ml [13] | viability at 0.25 mg/ml [14] [%] | fold induction at 0.25 mg/ml [15] | inhibition in vivo at 50 mg/kg/day (Plasmodium berghei [16]) [%] | fold induction at 0.125 mg/ml [17] | also measured |
| --- | --- | --- | --- | --- | --- | --- | --- | --- | --- | --- | --- | --- | --- | --- | --- | --- | --- | --- |
| COc1ccccc1N1CCN(CCC(O)c2ccc(F)c3ccccc23)CC1 (stereo not given) | 410 | Not Active | Insoluble | 112 | 147 | 129 | 65.2 | 102 | 280 | 10 | 0.3 | 1.3 | 1.3 | 115 | 0.4 | ≤ 50 | 0.7 |  |
| N#Cc1ccc(N2CCC(NCCC(O)c3ccc(F)c4ccccc34)CC2)c(Br)c1 (stereo not given) | 150 |  |  | 87.2 |  | 35.3 | 106 | 97.5 | 120 | 10 |  | 1.3 | 1.5 |  |  | ≤ 50 |  |  |
| OC(CCN1CCN(C(c2ccccc2)c2ccccc2)CC1)c1ccc(F)c(F)c1 (stereo not given) |  | Not Active | Insoluble | 98.5 |  | 103 | 104 | 87.6 |  | 9 |  | 0.6 | 1.9 |  |  |  | 0.7 | inhibition (Plasmodium berghei [16]): inactive |
| N#Cc1ccc(N2CCC(NCCC(O)c3ccc(F)c4ccccc34)CC2)c(C(F)(F)F)c1 (stereo in doubt; 72) | 120 |  | Soluble | 121 |  | 35 | 110 | 136 | 80 | 10 |  | 1 | 0.7 |  |  | 80.4 | 0.2 | IC50 (Plasmodium berghei [2]; [22]): 2700 nM |
| OC(CCN1CCN(c2ccc(F)cc2)CC1)c1ccc(F)c2ccccc12 (stereo not given) |  |  |  | 101 | 51.2 | 140 | 110 | 95.6 |  |  | 1.1 | 0.7 | 0.7 | 66.2 | 0.9 |  | 0.7 | viability at 0.5 mg/ml [18]: 196%; viability at 0.5 mg/ml [19]: 112%; fold induction at 0.5 mg/ml [20]: 0.6; fold induction at 0.5 mg/ml [21]: 1.2 |
| OC(CCN1CCN(c2ccccc2C(F)(F)F)CC1)c1ccc(F)cc1 (stereo not given) |  |  | Insoluble | 84.6 | 70.1 | 86.7 | 110 | 92.9 |  |  | 0.5 | 0.9 | 0.8 | 24.6 | 1.3 |  | 1.9 | viability at 0.5 mg/ml [18]: 129%; viability at 0.5 mg/ml [19]: 37.2%; fold induction at 0.5 mg/ml [20]: 0.2; fold induction at 0.5 mg/ml [21]: 1.2 |
| N#Cc1ccc(N2CCC(NCCC(O)c3ccc(F)c4ccccc34)CC2)c(Cl)c1 (stereo not given) | 170 |  |  | 154 |  |  | 117 | 169 | 120 | 10 |  | 1 | 0.5 |  |  | ≤ 50 | 0.1 | IC50 (Plasmodium berghei [2]; [22]): 3410 nM |
| OC(CCN1CCN(C(c2ccccc2)c2ccccc2)CC1)c1ccc(F)c2ccccc12 (stereo not given) | 170 |  | Insoluble | 108 |  | 95.2 | 77.8 | 111 | 100 | 9 |  | 0.6 | 1 |  |  |  |  | IC50 (Plasmodium berghei [2]; [22]): 5420 nM; inhibition (Plasmodium berghei [16]): inactive |
| Oc1ccc(C(O)CCN2CC=C(c3ccc(F)cc3)CC2)cc1 (stereo not given) |  | Not Active |  | 102 |  | 110 | 98.6 | 112 |  |  |  | 1.2 | 1.1 |  |  |  | 0.4 |  |
| COc1ccccc1C1=CCN(CCC(O)c2ccc(F)c3ccccc23)CC1 (stereo not given) | 230 | Not Active | Insoluble | 106 | 233 | 124 | 86.6 | 91.1 | 150 |  | 0.1 | 0.9 | 1.3 | 182 | 0.2 |  | 0.7 |  |
| N#Cc1ccc(C(O)CCN2CC=C(c3ccc(F)cc3)CC2)cc1 (stereo not given) |  |  |  | 104 | 75.8 | 130 | 103 | 122 |  |  | 1.2 | 0.9 | 1.2 | 95.1 | 1.1 |  | 1 | viability at 0.5 mg/ml [18]: 66.5%; viability at 0.5 mg/ml [19]: 99.1%; fold induction at 0.5 mg/ml [20]: 1.2; fold induction at 0.5 mg/ml [21]: 0.9 |
| COc1ccccc1N1CCN(CCC(O)c2ccc(F)cc2)CC1 (stereo in doubt; 66) | 7260 | Not Active | Insoluble | 91.6 | 98.8 | 99.2 | 114 | 93.1 | 6320 | 12 | 1.1 | 1.1 | 1 | 90.4 | 1 | 96.4 | 1 |  |
